Experimental data taken from ChEMBL document CHEMBL4680287, “Ibrexafungerp: An orally active β-1,3-glucan synthesis inhibitor” (Bioorg Med Chem Lett, 2021).
Values after ≈ are worked out from the molar mass of the structure shown.

Tests used:
Candida albicans [1] = assay: Antifungal activity against Candida albicans MY1055 assessed as fungal growth inhibition measured after 24 hrs by liquid microdilution method; assay type: functional
Outline: (§1)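 Broth microdilution per CLSI protocols in RPMI medium. Read-out is the MIC, the lowest concentration completely inhibiting fungal growth. Run without serum and with added serum.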

Aspergillus fumigatus = assay: Antifungal activity against Aspergillus fumigatus MF5668 assessed inhibition of fungal growth by measuring morphological changes measured after 24 hrs by microscopy; assay type: functional; conditions: read-out: MEC
Outline: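 Microdilution per CLSI protocols in RPMI medium. Read-out is the minimum effective concentration (MEC). Run without serum and with 50% human serum.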

[2] = Inhibition of beta-1,3-glucan synthase in Candida albicans MY1055 microsomal membrane assessed as inhibition of TCA-insoluble material formation using UDP-[3H]-glucose as substrate incubated for 2 hrs in presence of GTP by radioactivity-based assay; assay type: microsomes, Microsome
Outline: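 GS IC50 measured using Candida albicans MY1055 microsomal membrane fragments as the enzyme source.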

Candida albicans [3] = assay: Antifungal activity against Candida albicans MY1055 assessed as fungal growth inhibition measured after 24 hrs in presence of 50% mouse serum by liquid microdilution method; assay type: functional; outline: as §1
Candida albicans [4] = assay: Antifungal activity against Candida albicans MY1055 infected in DBA/2 mouse model of disseminated candidiasis assessed as reduction in fungal burden in kidney by measuring log change in colony forming units at 12.5 mg/kg, po bid for 7 days by TOKA; assay type: functional; conditions: time 7 day
Outline: (§2)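 Murine disseminated candidiasis model (TOKA) in mice challenged with C. albicans MY1055 at 2.44 x 10^4 CFU/mouse. Dosed PO, or IP where stated. Kidneys collected aseptically 7 days after challenge and CFUs/g counted. Change in log CFU/g is relative to sham-treated controls; significance by two-tailed t test. Clearance is the percentage of kidneys below the detection limit.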

Candida albicans [5] = assay: Antifungal activity against Candida albicans MY1055 infected in DBA/2 mouse model of disseminated candidiasis assessed as reduction in fungal burden in kidney by measuring log change in colony forming units at 6.25 mg/kg, po bid for 7 days by TOKA; assay type: functional; conditions: time 7 day; outline: as §2
Candida albicans [6] = assay: Antifungal activity against Candida albicans MY1055 infected in DBA/2 mouse model of disseminated candidiasis assessed as reduction in fungal burden in kidney by measuring log change in colony forming units at 25 mg/kg, po bid for 7 days by TOKA; assay type: functional; conditions: time 7 day; outline: as §2
[7] = Dose normalized AUC in po dosed mouse; assay type: ADME, organism-based; conditions: in vivo
[8] = Oral bioavailability in mouse; assay type: ADME, organism-based; conditions: in vivo
Outline: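 Oral bioavailability calculated as oral AUC normalized to the IV dose, divided by the IV AUC.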

MIC (Candida albicans [1])	IC50 [2]	MIC (Candida albicans [3])	AUC/dose [7]	bioavailability [8]	Structure (SMILES)	minimal effective concentration (Aspergillus fumigatus)	Activity (Candida albicans [4])	Activity (Candida albicans [5])	Activity (Candida albicans [6])
0.25 µg/mL (≈ 0.375 µM)	0.01 µg/mL	8 µg/mL	–	–	CCc1ncnn1[C@@H]1C[C@@]23COC[C@](C)([C@@H]2CC[C@H]2C3=CC[C@@]3(C)[C@H](C(=O)O)[C@@](C)([C@H](C)C(C)C)CC[C@]23C)[C@H]1OC[C@](C)(N)C(C)C	< 0.03 µg/mL	–	–	–
0.25 µg/mL (≈ 0.333 µM)	0.006 µg/mL	4 µg/mL	–	–	CC(C)[C@@H](C)[C@@]1(C)CC[C@]2(C)[C@H]3CC[C@@H]4[C@@]5(COC[C@@]4(C)[C@@H](OC[C@](C)(N)c4ccccc4)[C@H](n4ncnc4-c4ccncc4)C5)C3=CC[C@@]2(C)[C@@H]1C(=O)O	0.125 µg/mL	-1.5 deltalog10CFU	-0.5 deltalog10CFU	-2.6 deltalog10CFU
0.25 µg/mL (≈ 0.383 µM)	0.005 µg/mL	4 µg/mL	–	–	Cc1ncnn1[C@@H]1C[C@@]23COC[C@](C)([C@@H]2CC[C@H]2C3=CC[C@@]3(C)[C@H](C(=O)O)[C@@](C)([C@H](C)C(C)C)CC[C@]23C)[C@H]1OC[C@](C)(N)C(C)C	0.03 µg/mL	–	–	–
0.06 µg/mL (≈ 0.0822 µM)	0.001 µg/mL	0.5 µg/mL	0.83 µM·kg·h/mg	29%	CN[C@@](C)(CO[C@H]1[C@H](n2ncnc2-c2ccncc2)C[C@@]23COC[C@]1(C)[C@@H]2CC[C@H]1C3=CC[C@@]2(C)[C@H](C(=O)O)[C@@](C)([C@H](C)C(C)C)CC[C@]12C)C(C)C	< 0.03 µg/mL	-3.1 deltalog10CFU	-0.9 deltalog10CFU	-3.7 deltalog10CFU
0.125 µg/mL (≈ 0.174 µM)	0.002 µg/mL	1 µg/mL	0.23 µM·kg·h/mg	29%	CC(C)[C@@H](C)[C@@]1(C)CC[C@]2(C)[C@H]3CC[C@@H]4[C@@]5(COC[C@@]4(C)[C@@H](OC[C@](C)(N)C(C)C)[C@H](n4ncnc4-c4ccnnc4)C5)C3=CC[C@@]2(C)[C@@H]1C(=O)O	< 0.03 µg/mL	-1.2 deltalog10CFU	-1.2 deltalog10CFU	-2.6 deltalog10CFU
0.5 µg/mL (≈ 0.697 µM)	0.004 µg/mL	4 µg/mL	–	–	CC(C)[C@@H](C)[C@@]1(C)CC[C@]2(C)[C@H]3CC[C@@H]4[C@@]5(COC[C@@]4(C)[C@@H](OC[C@](C)(N)C(C)C)[C@H](n4ncnc4-c4cnccn4)C5)C3=CC[C@@]2(C)[C@@H]1C(=O)O	< 0.03 µg/mL	–	–	–
0.5 µg/mL (≈ 0.682 µM)	–	8 µg/mL	–	–	CC(C)[C@@H](C)[C@@]1(C)CC[C@]2(C)[C@H]3CC[C@@H]4[C@@]5(COC[C@@]4(C)[C@@H](OC[C@](C)(N)C(C)C)[C@H](n4ncnc4-c4ccccc4F)C5)C3=CC[C@@]2(C)[C@@H]1C(=O)O	< 0.03 µg/mL	–	–	–
0.25 µg/mL (≈ 0.341 µM)	0.011 µg/mL	8 µg/mL	–	–	CC(C)[C@@H](C)[C@@]1(C)CC[C@]2(C)[C@H]3CC[C@@H]4[C@@]5(COC[C@@]4(C)[C@@H](OC[C@](C)(N)C(C)C)[C@H](n4ncnc4-c4ccc(F)cc4)C5)C3=CC[C@@]2(C)[C@@H]1C(=O)O	< 0.03 µg/mL	–	–	–
< 0.03 µg/mL	0.005 µg/mL	4 µg/mL	2.38 µM·kg·h/mg	43%	CC(C)[C@@H](C)[C@@]1(C)CC[C@]2(C)[C@H]3CC[C@@H]4[C@@]5(COC[C@@]4(C)[C@@H](OC[C@](C)(N)C(C)C)[C@H](n4ncnc4-c4ccncn4)C5)C3=CC[C@@]2(C)[C@@H]1C(=O)O	< 0.03 µg/mL	–	–	–
< 0.03 µg/mL	0.005 µg/mL	2 µg/mL	–	–	CC(C)[C@@H](C)[C@@]1(C)CC[C@]2(C)[C@H]3CC[C@@H]4[C@@]5(COC[C@@]4(C)[C@@H](OC[C@](C)(N)C(C)C)[C@H](n4ncnc4-c4cccnn4)C5)C3=CC[C@@]2(C)[C@@H]1C(=O)O	< 0.03 µg/mL	–	–	–
0.25 µg/mL (≈ 0.349 µM)	0.007 µg/mL	2 µg/mL	–	–	CC(C)[C@@H](C)[C@@]1(C)CC[C@]2(C)[C@H]3CC[C@@H]4[C@@]5(COC[C@@]4(C)[C@@H](OC[C@H](N)C(C)(C)C)[C@H](n4ncnc4-c4ccncc4)C5)C3=CC[C@@]2(C)[C@@H]1C(=O)O	< 0.03 µg/mL	-2.4 deltalog10CFU	-1 deltalog10CFU	-2.6 deltalog10CFU
0.06 µg/mL (≈ 0.0838 µM)	0.001 µg/mL	1 µg/mL	–	–	CCC(N)(CC)CO[C@H]1[C@H](n2ncnc2-c2ccncc2)C[C@@]23COC[C@]1(C)[C@@H]2CC[C@H]1C3=CC[C@@]2(C)[C@H](C(=O)O)[C@@](C)([C@H](C)C(C)C)CC[C@]12C	< 0.03 µg/mL	-2.3 deltalog10CFU	-1.3 deltalog10CFU	-3.3 deltalog10CFU
0.03 µg/mL (≈ 0.0403 µM)	0.002 µg/mL	1 µg/mL	0.62 µM·kg·h/mg	–	CN[C@@](C)(CO[C@H]1[C@H](n2ncnc2-c2ccncc2)C[C@@]23COC[C@]1(C)[C@@H]2CC[C@H]1C3=CC[C@@]2(C)[C@H](C(=O)O)[C@@](C)([C@H](C)C(C)C)CC[C@]12C)C(C)(C)C	0.008 µg/mL	-3.2 deltalog10CFU	-1.7 deltalog10CFU	-4.2 deltalog10CFU

Further lines, the compound ahead of its results:

Structure (SMILES)	MIC (Candida albicans [1])	IC50 [2]	MIC (Candida albicans [3])	AUC/dose [7]	bioavailability [8]	minimal effective concentration (Aspergillus fumigatus)	Activity (Candida albicans [4])	Activity (Candida albicans [5])	Activity (Candida albicans [6])
CC(C)[C@@H](C)[C@@]1(C)CC[C@]2(C)[C@H]3CC[C@@H]4[C@@]5(COC[C@@]4(C)[C@@H](OC[C@](C)(N)C(C)C)[C@H](n4ncnc4-c4cccc(F)c4)C5)C3=CC[C@@]2(C)[C@@H]1C(=O)O	0.25 µg/mL (≈ 0.341 µM)	0.011 µg/mL	8 µg/mL	–	–	< 0.03 µg/mL	–	–	–
CC(C)[C@@H](C)[C@@]1(C)CC[C@]2(C)[C@H]3CC[C@@H]4[C@@]5(COC[C@@]4(C)[C@@H](OC[C@](C)(N)C(C)C)[C@H](n4cncn4)C5)C3=CC[C@@]2(C)[C@@H]1C(=O)O	0.25 µg/mL (≈ 0.391 µM)	0.007 µg/mL	4 µg/mL	–	–	< 0.03 µg/mL	–	–	–
COc1cc(-c2ncnn2[C@@H]2C[C@@]34COC[C@](C)([C@@H]3CC[C@H]3C4=CC[C@@]4(C)[C@H](C(=O)O)[C@@](C)([C@H](C)C(C)C)CC[C@]34C)[C@H]2OC[C@](C)(N)C(C)C)ccn1	0.25 µg/mL (≈ 0.335 µM)	0.008 µg/mL	4 µg/mL	–	–	< 0.03 µg/mL	–	–	–
CN[C@@](C)(CO[C@H]1[C@H](n2ncnc2-c2ccccn2)C[C@@]23COC[C@]1(C)[C@@H]2CC[C@H]1C3=CC[C@@]2(C)[C@H](C(=O)O)[C@@](C)([C@H](C)C(C)C)CC[C@]12C)C(C)C	0.25 µg/mL (≈ 0.342 µM)	0.003 µg/mL	16 µg/mL	–	–	< 0.03 µg/mL	–	–	–
COc1ccc(-c2ncnn2[C@@H]2C[C@@]34COC[C@](C)([C@@H]3CC[C@H]3C4=CC[C@@]4(C)[C@H](C(=O)O)[C@@](C)([C@H](C)C(C)C)CC[C@]34C)[C@H]2OC[C@](C)(N)C(C)C)cc1	0.5 µg/mL (≈ 0.671 µM)	0.015 µg/mL	8 µg/mL	–	–	< 0.03 µg/mL	–	–	–
CC(C)[C@@H](C)[C@@]1(C)CC[C@]2(C)[C@H]3CC[C@@H]4[C@@]5(COC[C@@]4(C)[C@@H](OC[C@](C)(N)C(C)C)[C@H](n4ncnc4C4CC4)C5)C3=CC[C@@]2(C)[C@@H]1C(=O)O	0.125 µg/mL (≈ 0.184 µM)	0.006 µg/mL	16 µg/mL	–	–	0.008 µg/mL	–	–	–
CCCc1ncnn1[C@@H]1C[C@@]23COC[C@](C)([C@@H]2CC[C@H]2C3=CC[C@@]3(C)[C@H](C(=O)O)[C@@](C)([C@H](C)C(C)C)CC[C@]23C)[C@H]1OC[C@](C)(N)C(C)C	8 µg/mL (≈ 11.7 µM)	0.003 µg/mL	16 µg/mL	–	–	< 0.03 µg/mL	–	–	–
COc1cccc(-c2ncnn2[C@@H]2C[C@@]34COC[C@](C)([C@@H]3CC[C@H]3C4=CC[C@@]4(C)[C@H](C(=O)O)[C@@](C)([C@H](C)C(C)C)CC[C@]34C)[C@H]2OC[C@](C)(N)C(C)C)c1	0.25 µg/mL (≈ 0.336 µM)	0.011 µg/mL	32 µg/mL	–	–	< 0.03 µg/mL	–	–	–
CC(C)[C@@H](C)[C@@]1(C)CC[C@]2(C)[C@H]3CC[C@@H]4[C@@]5(COC[C@@]4(C)[C@@H](OC[C@](C)(N)C(C)C)[C@H](n4ncnc4-c4ncccn4)C5)C3=CC[C@@]2(C)[C@@H]1C(=O)O	0.25 µg/mL (≈ 0.349 µM)	0.004 µg/mL	8 µg/mL	–	–	< 0.03 µg/mL	–	–	–
